For orientation: EC50 means the concentration at which the effect is half-maximal. What is called ED50 is the dose at which the effect has come halfway, by size or by number of responders. Broadly, the pKa is the negative logarithm of the acid dissociation constant. Low readings indicate a stronger acid or weaker base, high ones a weaker acid or stronger base.

The species named for one series is Rattus norvegicus. Nature of the series: In vitro effective concentration for [Ca2+] uptake and accumulation of [Ca2+] in neonatal rat cultured spinal sensory neurons. Type of series: functional. Put shortly:
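Newborn rat DRG neurones dissociated with collagenase then 2.5 mg/mL trypsin at 37 °C, plated with 1 μg/mL NGF, 10^-4 M cytosine arabinoside for 48 h; used at 3-7 days. Cells washed in Ca-free HEPES BSS pH 7.4, then given compound plus 10 μCi/mL 45Ca2+ with 1% DMSO for 10 min at room temperature. SDS-extracted, scintillation counted. Sigmoidal fit; ≥6 replicates, ≥2 experiments; mean ± SEM.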

The species named for the next series is Cavia porcellus. Nature of the series: In vitro contraction in guinea pig ileum equivalent to 50% capsaicin response. Type of series: functional. Put shortly:
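Male Dunkin-Hartley guinea pig ileum segments in Tyrode's solution at 37 °C, gassed 95% O2/5% CO2, isometric recording, 1 h equilibration under 0.5 g tension. […] doses given at 1 h intervals with frequent washes. Contraction amplitude expressed as % of maximal capsaicin response; EC50 = concentration giving 50% of that response; mean ± SEM from at least four tissues.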

The test system of a further series is Mus musculus. The series is described as follows: In vivo analgesic activity, mouse tail flick latency in antinociceptive assay. Type of series: functional. An outline of the steps: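 Female CD-1 mice, about 20 g, fasted overnight. Drug or vehicle given s.c. into the back of the neck, 10 per group. Tail flick latency to a focused light beam measured 1 h later at 3.5 cm from the tip, 30 s cutoff. % analgesia = (drug − vehicle latency)/(30 s − vehicle latency); ED50 = dose giving 50% analgesia. Mann-Whitney U or Dunnett's test.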
In general terms: In hot-plate and tail-flick tests a longer latency is read as antinociception.

Series [1] in a line: Acid dissociation constant was determined. Type of series: ADME.

In the case of `CCCCCCCCC(=O)NCc1cc(=O)c(O)co1`, the EC50 in the series listed under Rattus norvegicus was greater than 100 µM.
The compound `CCCCCCCCC(=O)NCc1ccc2[nH]ccc2c1` returned a concentration giving a half-maximal response (EC50) in the series filed under Rattus norvegicus greater than 100 µM.
`CCCCCCCCNC(=O)Cc1ccc(OC)c(C)c1` showed a 50% effective concentration (EC50) in the series listed under Rattus norvegicus greater than 100 µM.
Take `CCCCCCCCC(=O)NCc1cc(OC)c(OC)c(OC)c1`: the EC50 in the series filed under Rattus norvegicus was greater than 100 µM.
The same measure, in the same setting: the result for `CCCCCCCCNC(=O)Cc1cc(OC)c(O)c(OC)c1` reads greater than 100 µM.
The compound `CCCCCCCCC(=O)NCc1ccc(O)c(O)c1O` displayed an EC50 in the series filed under Rattus norvegicus of 7.64 µM.
`CCCCCCCCC(=O)NCc1ccnc(OC)c1` gave an EC50 in the series listed under Rattus norvegicus of 31.5 µM.
On the same count and under the same terms, the result for `CCCCCCCCNC(=O)Cc1ccc(OC)c(O)c1` reads 1.82 µM; that for `CCCCCCCCNC(=O)Cc1ccc2ncccc2c1`, greater than 100 µM.
Same read-out and setting: the result for `CCCCCCCCC(=O)NCc1ccc(N)c(OC)c1` reads greater than 10 µM.
`CCCCCCCCNC(=O)Cc1ccc2c(c1)OCO2`: the EC50 in the series filed under Rattus norvegicus was greater than 100 µM.
Turning to `CCCCCCCCNC(=O)Cc1ccc(O)c(Cl)c1`, the EC50 in the series filed under Cavia porcellus was 0.68 µM; in the series listed under Rattus norvegicus, 0.26 µM. The compound also displayed an ED50 in the series with Mus musculus greater than 50 µmol/kg. In addition, in series [1], the pKa was found to be 9.
Taken in the same sequence, the figures for `CCCCCCCCNC(=O)Cc1ccc(O)c([N+](=O)[O-])c1` were 2.78 µM, 1.04 µM, greater than 50 µmol/kg and 7.7.
Consider `CCCCCCCCC(=O)NCc1ccncc1`, for which the EC50 in the series listed under Rattus norvegicus is 28 µM.
On the same count and under the same terms, the value for `CCCCCCCCC(=O)NCc1cc[n+]([O-])cc1` was greater than 100 µM; that for `CCCCCCCCC(=O)NCc1ccc([N+](=O)[O-])c(OC)c1` was 7.91 µM.
With `CCCCCCCCNC(=O)Cc1ccc(O)c(OCC)c1`, the EC50 in the series listed under Cavia porcellus was 4.96 µM; in the series listed under Rattus norvegicus, 4.34 µM. The 50% effective dose (ED50) in the series with Mus musculus was greater than 50 µmol/kg. The same compound showed a pKa in series [1] of 10.4.
In turn, `CCCCCCCCC(=O)NCc1ccc(C(=O)O)cc1` showed an EC50 in the series filed under Rattus norvegicus greater than 100 µM.
`CCCCCCCCNC(=O)Cc1ccc(O)c2c1OCCO2`: the EC50 in the series listed under Rattus norvegicus is greater than 100 µM.
Still for that read-out and setting: the result for `CCCCCCCCC(=O)NCc1cc(O)cc(OC)c1` reads greater than 100 µM; that for `CCCCCCCCC(=O)NCc1cccc(OC)c1`, greater than 100 µM.
Still for that read-out and setting: the value for `CCCCCCCCC(=O)NCc1ccc(O)cc1OC` was greater than 100 µM.
Consider `CCCCCCCCNC(=O)Cc1ccc(O)c(OC)c1`, for which the EC50 in the series filed under Cavia porcellus turned out to be 0.33 µM; in the series filed under Rattus norvegicus, 0.3 µM. In the series with Mus musculus, the ED50 turned out to be 9.2 µmol/kg. The compound further registered a pKa in series [1] of 9.9.
`CCCCCCCCNC(=O)Cc1ccc(O)c(OC)c1OC` displayed an EC50 in the series filed under Rattus norvegicus greater than 100 µM.
Same read-out and setting: the result for `CCCCCCCCC(=O)NCc1ccc(S)c(OC)c1` reads greater than 100 µM; that for `CCCCCCCCNC(=O)Cc1cccc(OC)c1`, greater than 100 µM.
Take `CCCCCCCCNC(=O)Cc1ccc(O)c(C)c1`: in series [1], the pKa was 10.6. Besides, the EC50 in the series listed under Rattus norvegicus is greater than 100 µM.
On to `CCCCCCCCC(=O)NCc1ccc(OC)cc1`, for which the values for the EC50 in the series listed under Cavia porcellus and in the series listed under Rattus norvegicus were 22.2 µM and greater than 100 µM, respectively. The compound also showed an ED50 with Mus musculus greater than 50 µmol/kg.
Regarding `CCCCCCCCC(=O)NCc1ccccc1OC`, the EC50 in the series filed under Rattus norvegicus is greater than 100 µM.
Compound `CCCCCCCCC(=O)NCc1cccnc1` displayed an EC50 in the series listed under Rattus norvegicus greater than 100 µM.
`CCCCCCCCC(=O)NCc1ccc(OC)c(OC)c1`: the EC50 is 1.15 µM in the series filed under Cavia porcellus and 6.41 µM in the series listed under Rattus norvegicus. This compound came in with a 50% effective dose (ED50) with Mus musculus greater than 50 µmol/kg.
In the series listed under Rattus norvegicus, `CCCCCCCCC(=O)NCc1cc(OC)c(O)cc1OC` displayed an EC50 greater than 100 µM.
Consider `CCCCCCCCNC(=O)Cc1ccc(O)c(O)c1`, for which the results for the EC50 in the series listed under Cavia porcellus and in the series filed under Rattus norvegicus were 0.33 µM and 0.41 µM, respectively. Besides, the ED50 in the series on Mus musculus amounted to 50 µmol/kg. Also, in series [1], the pKa came to 9.2.
In turn, `CCCCCCCCNC(=O)Cc1ccc(O)c(NC(C)=O)c1` yielded a pKa in series [1] of 9.7. Moreover, the half-maximal effective concentration (EC50) in the series filed under Rattus norvegicus is greater than 100 µM.
The compound `CCCCCCCCNC(=O)Cc1ccc(O)c(N)c1` gave a pKa in series [1] of 10. In addition, the EC50 in the series listed under Rattus norvegicus was greater than 100 µM.
For `CCCCCCCCNC(=O)Cc1ccc(O)cc1`, the EC50 worked out at 2.75 µM in the series filed under Cavia porcellus and 6.5 µM in the series listed under Rattus norvegicus. The ED50 in the series on Mus musculus was greater than 50 µmol/kg. The pKa in series [1] is 10.2.
Consider `CCCCCCCCC(=O)NCc1ccc(O)c(O)c1`, for which the concentration giving a half-maximal response (EC50) in the series filed under Cavia porcellus came out at 0.22 µM; in the series filed under Rattus norvegicus, 0.63 µM. In the series on Mus musculus, this compound gave a median effective dose (ED50) of 20 µmol/kg.
Take `CCCCCCCCC(=O)NCc1cccc(O)c1`: the EC50 in the series listed under Rattus norvegicus is greater than 100 µM.
Still for that read-out and setting: the result for `CCCCCCCCC(=O)NCc1ccc2c(c1)OCO2` reads greater than 100 µM.
Take `COc1cc(CNC(=O)CCCC/C=C/C(C)C)ccc1O` [CAPSAICIN]: the EC50 stood at 0.26 µM in the series filed under Cavia porcellus and 0.3 µM in the series filed under Rattus norvegicus. This compound gave an ED50 with Mus musculus of 15 µmol/kg.
In turn, `CCCCCCCCC(=O)NCc1ccccc1` [NONANOIC ACID BENZYLAMIDE] had an EC50 in the series filed under Rattus norvegicus greater than 100 µM.
As for `CCCCCCCCC(=O)NCc1ccc(O)c(OC)c1` [NONIVAMIDE], the values for the 50% effective concentration (EC50) in the series filed under Cavia porcellus and in the series listed under Rattus norvegicus were 0.4 µM and 0.55 µM, respectively. The ED50 with Mus musculus amounted to 5 µmol/kg.

The record behind these values is ChEMBL document CHEMBL1126765, “Analogues of capsaicin with agonist activity as novel analgesic agents; structure-activity studies. 1. The aromatic "A-region"” (J Med Chem, 1993).
